From ChEMBL document CHEMBL1275350, “First in class, potent, and orally bioavailable NADPH oxidase isoform 4 (Nox4) inhibitors for the treatment of idiopathic pulmonary fibrosis” (J Med Chem, 2010)

Columns and labels:
Cytochrome P450 2C9 = Cytochrome P450 2C9 (Homo sapiens, UniProt P11712); experiment: Inhibition of human CYP2C9; type: ADME
Method in brief: (§1)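 Recombinant human CYP isoforms with isoform-specific probe substrates and NADPH. Compound at 0.1–25 μM, final DMSO 0.3%. Metabolites measured by mass spectrometry, except CYP1A2, which used a fluorescent metabolite. IC50 derived from the decrease in metabolite formation compared with vehicle control.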

NADPH oxidase 4 = target: T1, NADPH oxidase 4 (Homo sapiens, UniProt Q9NPH5); experiment: Inhibition of human NOX4 overexpressed in T-REx-293 cell membrane assessed as ROS production by cell free assay in presence of NADPH; conditions: in the assay text read “T-REx-293 cell membrane” for “human PMN cell membrane”
T1 sequence (Q9NPH5 whole entry): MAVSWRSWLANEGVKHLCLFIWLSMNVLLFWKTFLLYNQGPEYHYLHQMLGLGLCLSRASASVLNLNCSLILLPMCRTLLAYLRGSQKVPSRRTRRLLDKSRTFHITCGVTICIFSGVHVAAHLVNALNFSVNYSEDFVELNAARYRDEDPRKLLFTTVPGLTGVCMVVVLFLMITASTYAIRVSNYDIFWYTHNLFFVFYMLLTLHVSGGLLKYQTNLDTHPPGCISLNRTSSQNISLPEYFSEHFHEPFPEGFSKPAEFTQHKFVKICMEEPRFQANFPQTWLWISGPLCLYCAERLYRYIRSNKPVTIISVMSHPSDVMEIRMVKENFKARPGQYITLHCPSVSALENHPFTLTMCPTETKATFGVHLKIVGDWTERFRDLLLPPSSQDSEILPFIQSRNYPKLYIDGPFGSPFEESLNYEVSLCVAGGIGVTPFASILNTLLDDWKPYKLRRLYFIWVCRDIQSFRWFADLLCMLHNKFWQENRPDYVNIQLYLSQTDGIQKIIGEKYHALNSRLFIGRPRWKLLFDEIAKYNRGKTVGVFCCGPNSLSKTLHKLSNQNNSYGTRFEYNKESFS
Method in brief: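 hNOX4 T-REx-293 cells induced with tetracycline (1 μg/mL, 24 h), sonicated in sucrose/NaCl/EGTA PBS buffer pH 7.4, membranes taken from a sucrose gradient. NADPH-triggered ROS measured by Amplex Red/HRP in PBS, with compound at 1 nM–100 μM, 20 min at 37 °C. Ki by Cheng-Prusoff from ≥3 triplicate experiments.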

[1] = Permeability across human Caco-2 cell membrane at 10 uM after 2 hrs; type: ADME, cell-based
Method in brief: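 Caco-2 monolayers grown 20 days in DMEM, used when TEER >800 Ω·cm2. Dosed at 10 μM final in HBSS pH 6.5 with 1% DMSO, apical-to-basolateral and basolateral-to-apical. Incubated 2 h at 37 °C, both compartments sampled, LC-MS/MS with five-point calibration. Papp = (dQ/dt)/(C0A).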

Cytochrome P450 2C19 = Cytochrome P450 2C19 (Homo sapiens, UniProt P33261); experiment: Inhibition of human CYP2C19; type: ADME; method in brief: as §1
[2] = Intrinsic clearance in Sprague-Dawley rat liver microsomes assessed per mg of protein at 0.5 uM; type: ADME, Microsome
Method in brief: (§2)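 Phase I stability assay in pooled liver microsomes (human: male and female; rat: male Sprague-Dawley). Microsomes at 0.5 mg/mL final in 0.1 M phosphate pH 7.4. Compound 0.5 μM final, 0.25% DMSO. Preincubated at 37 °C, reaction started with 1 mM NADPH. Sampled at 0, 5, 15, 30 and 45 min, with a 45 min minus-NADPH control. Methanol quench with internal standard, LC/MS-MS, intrinsic clearance calculated.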

[3] = Intrinsic clearance in human liver microsomes assessed as per mg of protein at 0.5 uM; type: ADME, Microsome; method in brief: as §2
Cytochrome P450 3A4 = Cytochrome P450 3A4 (Homo sapiens, UniProt P08684); experiment: Inhibition of human CYP3A4; type: ADME; method in brief: as §1
Cytochrome P450 2C8 = Cytochrome P450 2C8 (Homo sapiens, UniProt P10632); experiment: Inhibition of human CYP2C8; type: ADME; method in brief: as §1
[4] = Cmax in Sprague-Dawley rat at 1 mg/kg, iv; type: ADME, organism-based; design: dose 1 mg/kg, route intravenous; conditions: in vivo
Rattus norvegicus = experiment: Hepatic blood flow in Sprague-Dawley rat at 5 mg/kg, iv; type: ADME, organism-based, Liver; design: dose 5 mg/kg, route intravenous; conditions: in vivo
[5] = Half life in Sprague-Dawley rat at 1 mg/kg, iv; type: ADME, organism-based; design: dose 1 mg/kg, route intravenous; conditions: in vivo
[6] = Tmax in Sprague-Dawley rat at 5 mg/kg, sc; type: ADME, organism-based; design: dose 5 mg/kg, route subcutaneous; conditions: in vivo
[7] = Clearance in Sprague-Dawley rat at 1 mg/kg, iv; type: ADME, organism-based; design: dose 1 mg/kg, route intravenous; conditions: in vivo
[8] = Volume of distribution at steady state in Sprague-Dawley rat at 1 mg/kg, iv; type: ADME, organism-based; design: dose 1 mg/kg, route intravenous; conditions: in vivo, read-out: Vdss
[9] = Tmax in Sprague-Dawley rat at 10 mg/kg, po; type: ADME, organism-based; design: dose 10 mg/kg, route oral; conditions: in vivo
Method in brief: (§3)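 Parallel design in male rats, three per group. Group 1: 5 mg/kg iv in EDPW (10% EtOH, 10% DMA, 30% PG, 50% water). Group 2: 10 mg/kg oral in aqueous 0.5% CMC with 0.25% Tween 20. Carotid cannula blood drawn up to 24 h. Plasma measured by LC/MS/MS (LLOQ 1.00 ng/mL), noncompartmental analysis.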

[10] = AUC (infinity) in Sprague-Dawley rat at 10 mg/kg, po; type: ADME, organism-based; design: time infinity, dose 10 mg/kg, route oral; conditions: plasma
Method in brief: (§4)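 Parallel design with six male rats: three given 5 mg/kg iv in EDPW (10% EtOH, 10% DMA, 30% PG, 50% water), three given 10 mg/kg orally in aqueous 0.5% CMC with 0.25% Tween 20. Carotid cannula blood sampled up to 24 h. Plasma levels by LC/MS/MS (LLOQ 1.00 ng/mL). Noncompartmental analysis.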

[11] = AUC (infinity) in Sprague-Dawley rat at 1 mg/kg, iv; type: ADME, organism-based; design: time infinity, dose 1 mg/kg, route intravenous; conditions: plasma
[12] = Tmax in Sprague-Dawley rat at 1 mg/kg, iv; type: ADME, organism-based; design: dose 1 mg/kg, route intravenous; conditions: in vivo
[13] = AUC (infinity) in Sprague-Dawley rat at 5 mg/kg, sc; type: ADME, organism-based; design: time infinity, dose 5 mg/kg, route subcutaneous; conditions: plasma
[14] = Half life in Sprague-Dawley rat at 5 mg/kg, sc; type: ADME, organism-based; design: dose 5 mg/kg, route subcutaneous; conditions: in vivo
[15] = Bioavailability in Sprague-Dawley rat at 5 mg/kg, sc; type: ADME, organism-based; conditions: in vivo
[16] = Cmax in Sprague-Dawley rat at 10 mg/kg, po; type: ADME, organism-based; design: dose 10 mg/kg, route oral; conditions: in vivo; method in brief: as §4
NADPH oxidase 2 = NADPH oxidase 2 (Homo sapiens, UniProt P04839); experiment: Inhibition of human NOX2 overexpressed in […] cell membrane assessed as ROS production by cell free assay in presence of NADPH
Method in brief: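 Nox2 source: membranes from human polymorphonuclear cells, sonicated and collected at the 17/40% sucrose interface. ROS read by Amplex Red/HRP in PBS after NADPH addition, with compound at 1 nM–100 μM for 20 min at 37 °C. Background taken without membranes or agonist. Ki via Cheng-Prusoff, mean of ≥3 experiments in triplicate.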

[17] = Cmax in Sprague-Dawley rat at 5 mg/kg, sc; type: ADME, organism-based; design: dose 5 mg/kg, route subcutaneous; conditions: in vivo
[18] = Oral bioavailability in Sprague-Dawley rat at 10 mg/kg; type: ADME, organism-based; conditions: in vivo; method in brief: as §3
[19] = Half life in Sprague-Dawley rat at 10 mg/kg, po; type: ADME, organism-based; design: dose 10 mg/kg, route oral; conditions: in vivo; method in brief: as §4
[20] = target: Xanthine dehydrogenase/oxidase (Homo sapiens, UniProt P47989); experiment: Inhibition of xanthine oxidase by in vitro enzymatic assay in presence of xanthine
Method in brief: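 Cell-free Amplex Red read-out: xanthine oxidase incubated in PBS with Amplex Red, HRP and cofactors; ROS production started by adding xanthine. Compound at rising concentrations from 1 nM to 100 μM, 20 min at 37 °C, then read on a plate reader. Background taken without enzyme or without agonist. Ki by Cheng-Prusoff, mean of at least three experiments run in triplicate.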

[21] = Clearance in Sprague-Dawley rat at 5 mg/kg, iv; type: ADME, organism-based; design: dose 5 mg/kg, route intravenous; conditions: in vivo; method in brief: as §4
[22] = Half life in Sprague-Dawley rat at 5 mg/kg, iv; type: ADME, organism-based; design: dose 5 mg/kg, route intravenous; conditions: in vivo; method in brief: as §4
[23] = Clearance in Sprague-Dawley rat at 10 mg/kg, po; type: ADME, organism-based; design: dose 10 mg/kg, route oral; conditions: in vivo; method in brief: as §4
[24] = Cmax in Sprague-Dawley rat at 5 mg/kg, iv; type: ADME, organism-based; design: dose 5 mg/kg, route intravenous; conditions: in vivo; method in brief: as §4
[25] = AUC (infinity) in Sprague-Dawley rat at 5 mg/kg, iv; type: ADME, organism-based; design: time infinity, dose 5 mg/kg, route intravenous; conditions: plasma; method in brief: as §4
[26] = Volume of distribution at steady state in Sprague-Dawley rat at 5 mg/kg, iv; type: ADME, organism-based; design: dose 5 mg/kg, route intravenous; conditions: in vivo, read-out: Vdss; method in brief: as §3

Chain of Cytochrome P450 2C9 (P11712 whole entry, canonical isoform): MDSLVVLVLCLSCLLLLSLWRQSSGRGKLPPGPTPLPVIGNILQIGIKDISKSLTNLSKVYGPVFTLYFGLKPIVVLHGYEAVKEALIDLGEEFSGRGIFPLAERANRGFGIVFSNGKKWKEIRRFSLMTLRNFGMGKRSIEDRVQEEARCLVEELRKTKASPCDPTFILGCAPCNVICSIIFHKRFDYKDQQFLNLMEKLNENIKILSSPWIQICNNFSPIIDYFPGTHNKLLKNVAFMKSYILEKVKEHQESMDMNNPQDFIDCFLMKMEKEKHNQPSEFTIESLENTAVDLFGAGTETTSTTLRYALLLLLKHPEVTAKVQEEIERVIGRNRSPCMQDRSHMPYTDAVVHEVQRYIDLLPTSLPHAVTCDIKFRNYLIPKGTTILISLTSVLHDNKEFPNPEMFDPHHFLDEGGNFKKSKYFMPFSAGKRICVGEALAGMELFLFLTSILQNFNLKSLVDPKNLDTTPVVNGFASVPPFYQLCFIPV
Chain of Cytochrome P450 2C19 (P33261 whole entry): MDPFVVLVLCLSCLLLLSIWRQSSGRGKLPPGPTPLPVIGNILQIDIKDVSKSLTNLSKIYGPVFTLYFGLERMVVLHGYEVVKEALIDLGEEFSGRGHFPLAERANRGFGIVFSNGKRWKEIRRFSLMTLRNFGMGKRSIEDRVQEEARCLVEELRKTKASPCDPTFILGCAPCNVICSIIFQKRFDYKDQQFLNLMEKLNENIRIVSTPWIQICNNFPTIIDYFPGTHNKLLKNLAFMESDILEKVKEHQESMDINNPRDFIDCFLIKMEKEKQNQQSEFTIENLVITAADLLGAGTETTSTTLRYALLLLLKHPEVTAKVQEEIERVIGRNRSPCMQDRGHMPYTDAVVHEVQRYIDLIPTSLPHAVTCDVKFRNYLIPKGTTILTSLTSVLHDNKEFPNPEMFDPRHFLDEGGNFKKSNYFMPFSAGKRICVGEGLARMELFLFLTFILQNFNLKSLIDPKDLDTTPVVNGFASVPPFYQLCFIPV
Chain of Cytochrome P450 3A4 (P08684 whole entry): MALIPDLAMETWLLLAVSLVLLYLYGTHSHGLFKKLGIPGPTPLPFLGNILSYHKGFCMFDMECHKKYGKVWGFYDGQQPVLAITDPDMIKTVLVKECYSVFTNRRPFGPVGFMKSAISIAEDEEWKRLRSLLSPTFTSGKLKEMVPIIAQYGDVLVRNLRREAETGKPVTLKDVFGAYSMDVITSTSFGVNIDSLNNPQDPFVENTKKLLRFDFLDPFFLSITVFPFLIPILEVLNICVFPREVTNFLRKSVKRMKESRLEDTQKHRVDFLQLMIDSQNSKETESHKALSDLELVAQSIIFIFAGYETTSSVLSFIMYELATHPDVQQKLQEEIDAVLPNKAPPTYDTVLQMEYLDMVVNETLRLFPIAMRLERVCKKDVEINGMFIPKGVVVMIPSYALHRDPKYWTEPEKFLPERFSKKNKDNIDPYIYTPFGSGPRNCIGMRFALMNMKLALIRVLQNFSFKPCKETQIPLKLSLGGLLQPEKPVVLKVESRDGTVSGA
Chain of Cytochrome P450 2C8 (P10632 whole entry): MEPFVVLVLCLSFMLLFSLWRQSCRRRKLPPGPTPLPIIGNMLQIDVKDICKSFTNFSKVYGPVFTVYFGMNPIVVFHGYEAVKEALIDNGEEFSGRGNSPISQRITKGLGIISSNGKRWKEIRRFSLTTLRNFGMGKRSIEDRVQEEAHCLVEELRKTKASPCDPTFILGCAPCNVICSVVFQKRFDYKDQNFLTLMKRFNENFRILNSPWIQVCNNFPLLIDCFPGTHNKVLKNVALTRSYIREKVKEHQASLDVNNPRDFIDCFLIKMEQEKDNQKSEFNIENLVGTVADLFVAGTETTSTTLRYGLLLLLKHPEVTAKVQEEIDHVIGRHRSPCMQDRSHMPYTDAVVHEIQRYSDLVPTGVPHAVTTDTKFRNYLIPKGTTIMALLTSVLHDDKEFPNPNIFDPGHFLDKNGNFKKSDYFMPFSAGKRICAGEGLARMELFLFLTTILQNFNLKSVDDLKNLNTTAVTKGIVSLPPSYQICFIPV
Chain of Xanthine dehydrogenase/oxidase (P47989 whole entry): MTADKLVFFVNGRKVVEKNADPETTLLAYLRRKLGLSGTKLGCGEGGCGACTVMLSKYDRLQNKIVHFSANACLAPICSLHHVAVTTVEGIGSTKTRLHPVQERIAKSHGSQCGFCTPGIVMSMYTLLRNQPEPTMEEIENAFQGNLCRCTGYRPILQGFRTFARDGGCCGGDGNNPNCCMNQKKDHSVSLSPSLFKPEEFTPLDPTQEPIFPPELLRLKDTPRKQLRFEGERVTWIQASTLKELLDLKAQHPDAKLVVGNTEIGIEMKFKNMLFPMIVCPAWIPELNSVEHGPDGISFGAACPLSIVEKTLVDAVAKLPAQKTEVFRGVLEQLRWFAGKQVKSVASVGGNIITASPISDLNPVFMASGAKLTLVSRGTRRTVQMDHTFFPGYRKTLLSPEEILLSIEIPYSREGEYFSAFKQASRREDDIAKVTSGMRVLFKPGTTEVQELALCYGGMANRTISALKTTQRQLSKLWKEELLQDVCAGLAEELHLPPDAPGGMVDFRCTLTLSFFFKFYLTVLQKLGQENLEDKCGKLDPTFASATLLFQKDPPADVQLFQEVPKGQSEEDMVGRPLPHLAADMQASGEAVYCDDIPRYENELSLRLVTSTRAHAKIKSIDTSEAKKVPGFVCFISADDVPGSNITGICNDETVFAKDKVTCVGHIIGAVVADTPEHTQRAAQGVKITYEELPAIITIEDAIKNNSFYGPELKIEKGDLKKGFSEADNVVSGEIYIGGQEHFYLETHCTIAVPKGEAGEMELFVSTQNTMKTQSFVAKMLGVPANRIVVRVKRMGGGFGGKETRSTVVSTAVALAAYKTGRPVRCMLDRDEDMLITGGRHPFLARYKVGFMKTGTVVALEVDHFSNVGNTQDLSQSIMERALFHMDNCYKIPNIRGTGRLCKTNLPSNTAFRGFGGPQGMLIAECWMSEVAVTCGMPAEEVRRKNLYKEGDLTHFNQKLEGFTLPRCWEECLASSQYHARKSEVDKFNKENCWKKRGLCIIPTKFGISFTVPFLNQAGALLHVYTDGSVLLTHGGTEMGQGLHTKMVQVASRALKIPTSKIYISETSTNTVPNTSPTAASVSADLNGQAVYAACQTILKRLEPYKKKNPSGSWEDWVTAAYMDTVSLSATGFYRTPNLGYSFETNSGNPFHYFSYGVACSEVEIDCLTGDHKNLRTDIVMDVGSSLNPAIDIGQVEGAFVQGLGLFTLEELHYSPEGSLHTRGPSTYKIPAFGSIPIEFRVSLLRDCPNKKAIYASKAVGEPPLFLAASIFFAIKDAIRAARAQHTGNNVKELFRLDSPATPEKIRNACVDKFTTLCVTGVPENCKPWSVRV
Chain of NADPH oxidase 2 (P04839 whole entry): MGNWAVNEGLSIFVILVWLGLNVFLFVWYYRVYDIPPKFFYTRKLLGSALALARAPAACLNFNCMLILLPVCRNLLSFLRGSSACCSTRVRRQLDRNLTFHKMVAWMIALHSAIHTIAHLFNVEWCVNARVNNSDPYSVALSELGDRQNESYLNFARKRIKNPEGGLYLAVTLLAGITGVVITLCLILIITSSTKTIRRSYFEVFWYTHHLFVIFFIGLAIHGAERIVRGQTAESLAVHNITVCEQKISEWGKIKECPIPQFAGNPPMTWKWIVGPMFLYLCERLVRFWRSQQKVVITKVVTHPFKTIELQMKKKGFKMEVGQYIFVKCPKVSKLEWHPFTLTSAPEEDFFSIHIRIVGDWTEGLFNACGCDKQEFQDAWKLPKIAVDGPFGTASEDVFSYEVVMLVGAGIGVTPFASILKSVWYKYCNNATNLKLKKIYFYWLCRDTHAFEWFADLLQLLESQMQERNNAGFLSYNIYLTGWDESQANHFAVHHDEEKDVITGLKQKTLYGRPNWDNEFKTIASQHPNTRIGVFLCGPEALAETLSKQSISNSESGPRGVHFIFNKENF

| IC50 (Cytochrome P450 2C9) | Ki (NADPH oxidase 4) | Papp at 2 h, 10 µM [1] | IC50 (Cytochrome P450 2C19) | microsomal CLint at 0.5 µM [2] | microsomal CLint at 0.5 µM [3] | Tmax [9] | AUC(0-inf) [10] | Cmax [16] | bioavailability [18] | half-life [19] | Compound | further results |
| --- | --- | --- | --- | --- | --- | --- | --- | --- | --- | --- | --- | --- |
| 900 nM | 165 nM | 39.9 ×10⁻⁶ cm/s | 13000 nM | 248 µL/min/mg | 96.4 µL/min/mg |  |  |  |  |  | COCCCn1c(CN(C)Cc2ccccc2)c2c(=O)n(-c3ccc(F)cc3Cl)[nH]c2cc1=O |  |
| 4100 nM | 151 nM | 4.6 ×10⁻⁶ cm/s | 6500 nM | 78 µL/min/mg | 76.3 µL/min/mg |  |  |  |  |  | CN(Cc1c2c(=O)n(-c3ccccc3Cl)[nH]c2cc(=O)n1Cc1ccncc1)c1ccccc1 | IC50 (Cytochrome P450 3A4): 1100 nM; IC50 (Cytochrome P450 2C8): 3600 nM |
|  | 373 nM | 79.2 ×10⁻⁶ cm/s |  | 97.1 µL/min/mg |  | 15 min | 417 ng·h/mL | 575 ng/mL | 22% | 72 min | Cc1c2c(=O)n(-c3ccccc3)[nH]c2cc(=O)n1Cc1cccnc1 | Cmax [4]: 271 ng/mL; QH (Rattus norvegicus): 55 mL/min/kg; half-life [5]: 24 min; Tmax [6]: 30 min; clearance [7]: 85.2 mL/min/kg; Vd [8]: 2.36 L/kg; AUC(0-inf) [11]: 196 ng·h/mL; Tmax [12]: 4.8 min; AUC(0-inf) [13]: 815 ng·h/mL; half-life [14]: 42 min; bioavailability [15]: 87%; Ki (NADPH oxidase 2): 4720 nM; Cmax [17]: 678 ng/mL; Ki [20]: > 30000 nM |
|  | 114 nM | 7.3 ×10⁻⁶ cm/s |  | 62.3 µL/min/mg | 45.4 µL/min/mg | 19.8 min | 2430 ng·h/mL | 2830 ng/mL | 39% | 67.8 min | O=c1c2c(CN3CCCC3)n(CCc3ccccn3)c(=O)cc2[nH]n1-c1ccc(F)cc1Cl | clearance [21]: 26.8 mL/min/kg; half-life [22]: 198 min; CL/F [23]: 73.2 mL/min/kg; Cmax [24]: 6190 ng/mL; AUC(0-inf) [25]: 3130 ng·h/mL; Vd [26]: 1.49 L/kg |
